ADAM10 inh – inhibits human ADAM10 | O14672 | recombinant ADAM10, EDANS/DABCYL FRET peptide cleavage, 3 h | inhibition, % at 7 µM | actives 0.62% (n = 370,000);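 active = inhibition above a per-campaign cutoff equal to the mean of compounds falling between control-based bounds plus 3 SD, cut at about 20% in these data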;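 note: 0% = DMSO wells while the 100% control is not disclosed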
SENP1 FRET inh – inhibitors of human SENP1 SUMO protease catalytic domain | inhibition, % at 10 µM | actives 0.21% (n = 360,000) | recombinant SENP1 catalytic domain, CyPet-SUMO1-YPet FRET cleavage;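 active = inhibition at least 30% at 10 µM, raw YFP signal under a set limit, fluorescence ratio 0.5 to 1.5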;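 note: 0% = enzyme with DMSO and 100% = no enzyme wells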
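Controls: no-enzyme wells low, DMSO-plus-enzyme wells high control. Test system: human recombinant His6-tagged SENP1 catalytic domain enzyme. Reagent: SFCypet-SUMO1-SFYpet FRET protein substrate, 25 nM final. Doses: one dose per compound, 10 µM, 0.5% DMSO. Detection: FRET, CFP and YFP emission. Timing: 50 min reaction at room temperature.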
ADAM17 inh – inhibitors of human ADAM17 | recombinant ADAM17, EDANS/DABCYL FRET peptide cleavage | inhibition, % at 6.95 µM | actives 0.83% (n = 370,000);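 active = inhibition above the mean of compounds lying between control limits plus 3 SD, set per campaign, cut at about 8.5% in these data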;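 note: 0% = DMSO-only wells as the low control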
Target sequence (P78536 215-824 limits assumed): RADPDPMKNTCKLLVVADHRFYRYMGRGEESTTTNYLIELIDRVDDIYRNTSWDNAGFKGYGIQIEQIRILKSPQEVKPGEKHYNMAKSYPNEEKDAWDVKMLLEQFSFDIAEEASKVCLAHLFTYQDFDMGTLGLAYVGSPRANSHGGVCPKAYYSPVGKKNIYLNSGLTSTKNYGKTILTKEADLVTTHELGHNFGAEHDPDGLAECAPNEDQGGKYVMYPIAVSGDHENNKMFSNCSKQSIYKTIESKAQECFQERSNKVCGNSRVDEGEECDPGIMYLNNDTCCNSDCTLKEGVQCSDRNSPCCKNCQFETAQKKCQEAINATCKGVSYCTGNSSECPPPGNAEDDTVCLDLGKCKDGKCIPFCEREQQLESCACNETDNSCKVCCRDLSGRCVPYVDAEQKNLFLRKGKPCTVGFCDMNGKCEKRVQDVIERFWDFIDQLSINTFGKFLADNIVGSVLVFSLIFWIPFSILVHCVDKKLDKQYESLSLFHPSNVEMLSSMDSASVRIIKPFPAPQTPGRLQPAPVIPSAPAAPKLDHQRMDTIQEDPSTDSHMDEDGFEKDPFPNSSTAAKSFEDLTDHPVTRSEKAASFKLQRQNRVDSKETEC
FAS-TE inh – inhibitors of human fatty acid synthase thioesterase domain | recombinant FAS-TE, OMFH fluorogenic substrate, fluorescence endpoint | inhibition, % at 15 µM | actives 0.67% (n = 360,000);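 active = compounds whose normalised, plate-corrected inhibition of enzyme fluorescence in the single-dose primary screen is 50% or more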;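 note: 0% = DMSO with enzyme and 100% = substrate without enzyme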
An asterisk follows results filed as active. This is a sample that favours compounds with a hit; in the whole collection about 1.9% have one here.

Results for O=C(NC1CCCN(Cc2ccc(Cl)cc2)C1)c1ccoc1 (configuration not stated) ?
ADAM10 inh: -2; SENP1 FRET inh: -2; ADAM17 inh: -3; FAS-TE inh: -4

What do the screens show for `CN1/C(=C/C(=O)c2nc(S(C)(=O)=O)ncc2Cl)C(C)(C)c2ccccc21`?
SENP1 FRET inh: 42*; FAS-TE inh: 12

How did Nc1cc(N)c(OCC(F)(F)F)cc1OCC(F)(F)F do in these assays?
SENP1 FRET inh: 32*; FAS-TE inh: -11

What do the screens show for `Nc1ccc(-c2nc3ccc([N+](=O)[O-])cc3[nH]2)cc1`?
ADAM10 inh: 7; SENP1 FRET inh: 49*; ADAM17 inh: 3; FAS-TE inh: 15

How did COc1cc(/C=C(\CC(=O)O)c2nc3ccccc3s2)cc(OC)c1O do in these assays?
ADAM10 inh: -44; SENP1 FRET inh: 57*; ADAM17 inh: -14; FAS-TE inh: 1

How did Cc1c(N2C(=O)/C(=C\c3ccc(N(C)C)cc3)N(C)C2=S)c(=O)n(-c2ccccc2)n1C do in these assays?
ADAM10 inh: 13; SENP1 FRET inh: 69*; ADAM17 inh: 6; FAS-TE inh: -32

How did Oc1ccc(C[C@H]2CN([C@@H](Cc3ccccc3)CN3CCC[C@@H]3CN3C(=S)NC[C@@H]3Cc3ccccc3)C(=S)N2CC2CCCCC2)cc1 do in these assays?
ADAM10 inh: -17; SENP1 FRET inh: 1; ADAM17 inh: 2; FAS-TE inh: -54

Results for Cc1ccc2c(c1)[C@H]1[C@H](CO2)[C@H](c2ccccc2)[C@]2(C)C(=O)Nc3ccc(Cl)cc3C(=O)N12 ?
ADAM10 inh: 29*; SENP1 FRET inh: 0; ADAM17 inh: 11*; FAS-TE inh: 33

What do the screens show for `O=C(/C=C/c1ccccc1)NCCSCc1ccc(Cl)cc1`?
ADAM10 inh: 5; SENP1 FRET inh: 0; ADAM17 inh: 6; FAS-TE inh: -2

Results for O=C(CSc1ncnc2c1cnn2-c1ccc(F)cc1)NC1CCCC1 ?
ADAM10 inh: 6; SENP1 FRET inh: 0; ADAM17 inh: -6; FAS-TE inh: 33

Results for Clc1ccc2ncc(-c3nnnn3-c3ccccc3)c(-c3ccccc3)c2c1 ?
ADAM10 inh: 3; SENP1 FRET inh: 3; ADAM17 inh: -3; FAS-TE inh: 23

How did CCN(CC)c1ccc(NC(=O)c2cccc(C)c2)cc1S(=O)(=O)Nc1ccccc1OC do in these assays?
ADAM10 inh: 25*; SENP1 FRET inh: 2; ADAM17 inh: 13*; FAS-TE inh: 25

How did O=[N+]([O-])c1ccccc1S(=O)(=O)N1CCN(S(=O)(=O)c2ccc3c(c2)OCCO3)CC1 do in these assays?
SENP1 FRET inh: 0; FAS-TE inh: 53*

Results for O=C(NC1C2CC3CC(C2)CC1C3)C1CCCCC1 (configuration not stated) ?
ADAM10 inh: 4; SENP1 FRET inh: 2; ADAM17 inh: 8.6*; FAS-TE inh: -2

What do the screens show for `CC1=C(C(=O)c2ccccc2)C(c2ccc(N3CCOCC3)cc2)NC(=O)N1` (configuration not stated)?
ADAM10 inh: -1; SENP1 FRET inh: 74*; ADAM17 inh: 1; FAS-TE inh: -8

What do the screens show for `COc1ccc(Oc2c(-c3cccs3)cnn(-c3ccc(C)cc3)c2=O)cc1`?
ADAM10 inh: -8; ADAM17 inh: -3

Results for O=C(COC(=O)c1ccccc1C(=O)c1ccc(Cl)c([N+](=O)[O-])c1)NC1CCCCCC1 ?
ADAM10 inh: -4; SENP1 FRET inh: 3; ADAM17 inh: -3; FAS-TE inh: 28

What do the screens show for `Nc1c(Cl)cc2c(c1Oc1ccccc1)C(=O)c1ccccc1C2=O`?
ADAM10 inh: 6; SENP1 FRET inh: 70*; ADAM17 inh: 1; FAS-TE inh: 23

Results for CC(C)(C)NC(=O)C[C@H]1C[C@H](C(=O)N2CCOCC2)[C@@]2(CCC3CCCC3)c3[nH]c4ccc(Cl)cc4c3CCN2C1=O ?
SENP1 FRET inh: 0; FAS-TE inh: 89*

What do the screens show for `CCOc1ccc(S(=O)(=O)c2c(C(=O)c3ccc(C)cc3)cnc3cc4c(cc23)OCCO4)cc1`?
ADAM10 inh: -30; SENP1 FRET inh: -38; ADAM17 inh: -10; FAS-TE inh: 41

How did Cc1ccc(C(C)C)cc1NC(=O)Nc1ccc([N+](=O)[O-])cc1 do in these assays?
ADAM10 inh: 9; SENP1 FRET inh: 4; ADAM17 inh: 0; FAS-TE inh: 40

Results for O=c1c2ccccc2n(Cc2ccco2)n1[C@@H](Cc1ccccc1)Cn1cc(-c2ccc(-c3ccccc3)cc2)nn1 ?
ADAM10 inh: -57; ADAM17 inh: -10

How did CCNC(=S)N1CCN(c2nc(-c3cccc(OC)c3)cs2)CC1 do in these assays?
ADAM10 inh: 4; SENP1 FRET inh: 1; ADAM17 inh: 3; FAS-TE inh: 16

How did CC1=NN(c2ccccc2)C(=O)/C1=C/C=C/C=C/N(C)C do in these assays?
ADAM10 inh: 6; SENP1 FRET inh: 33*; ADAM17 inh: 6; FAS-TE inh: -2

Results for Cc1nc(N2CCCCC2C)c2nnn(Cc3ccccc3)c2n1 (configuration not stated) ?
ADAM10 inh: -2; ADAM17 inh: 3

Results for O=C(O[C@H]1CC[C@@]23CCCN2C(=O)CCC[C@H]3C1)N1CCCC1 ?
ADAM10 inh: -8; ADAM17 inh: -5

How did CCCCCN1CCCCC(NC(=O)c2ccccc2OC)C1=O (configuration not stated) do in these assays?
ADAM10 inh: 2; ADAM17 inh: -2

What do the screens show for `COCC(=O)N(C)[C@H]1C[C@H]2c3[nH]c4c(-c5ccc6c(c5)OCO6)cccc4c3CCN2C(=O)[C@H]1[C@H](C)O`?
ADAM10 inh: -15; ADAM17 inh: -10

Results for O=c1cc(-c2ccccc2Cl)oc2c(NS(=O)(=O)c3cc(Cl)cc(Cl)c3O)ccc(O)c12 ?
SENP1 FRET inh: 1; FAS-TE inh: 68*

What do the screens show for `CN1/C(=C\C(=O)c2cccnc2)C(C)(C)c2ccccc21`?
ADAM10 inh: 0; SENP1 FRET inh: -26; ADAM17 inh: 2; FAS-TE inh: -4

How did COC(=O)C1=NN(C(=O)c2cccc(Br)c2)C(O)(c2ccc(Cl)cc2)C1 (configuration not stated) do in these assays?
ADAM10 inh: 13; SENP1 FRET inh: 65*; ADAM17 inh: 7; FAS-TE inh: 48

What do the screens show for `S=C(NN=C(c1ccccc1)c1ccccn1)N(Cc1ccccn1)Cc1ccccn1`?
ADAM10 inh: 78*; SENP1 FRET inh: -1; ADAM17 inh: 72*; FAS-TE inh: 3

What do the screens show for `CCOC(=O)CCSc1nc(C)cc(C(F)(F)F)c1C#N`?
ADAM10 inh: -5; SENP1 FRET inh: 76*; ADAM17 inh: -4; FAS-TE inh: 4

Results for Cc1ccc2nc(CSc3nc(C)cc(C)c3C#N)[nH]c2c1 ?
ADAM10 inh: inactive; SENP1 FRET inh: -26; ADAM17 inh: -228; FAS-TE inh: 78*

What do the screens show for `COc1ccc(CN(C(=O)Cc2c[nH]c3ccccc23)C(C(=O)NC2CCCCC2)c2ccc(C)o2)cc1` (configuration not stated)?
ADAM10 inh: 26*; SENP1 FRET inh: -3; ADAM17 inh: 12*; FAS-TE inh: 26

Bioassay records (PubChem)
